Published values gathered from unrelated publications.
Each line is one published result; the experiments were not run side by side.
Observed: metabolic stability

C[C@]12CC[C@H]3[C@@H](CCC4=CC(=O)CC[C@@]43C)[C@@H]1CC[C@@H]2O
half-life (mouse; liver microsomes; 1 µM): 2.1 min

Cc1nc2c(=O)n(C)c(=O)nc-2n(C)n1
half-life (mouse; liver microsomes): > 186 min

CCCCCCCCCCCCCCCCOCCCOP(=O)(O)CO[C@H](C)Cn1cnc2c(N)ncnc21.N
half-life (CD-1 mouse; liver microsomes; 3 µM; pH 7.4): > 120 min

Cc1cnc(Nc2ccc(C(=O)NC3CCN(C(=O)COCCOCCOCC(=O)N4CCC(NC(=O)c5ccc(Nc6ncc(C)c(Nc7ccc(Cl)c(NS(=O)(=O)C(C)(C)C)c7)n6)cc5F)CC4)CC3)c(F)c2)nc1Nc1ccc(Cl)c(NS(=O)(=O)C(C)(C)C)c1
half-life (mouse; liver microsomes): 33 min

Nc1ncnc2c1c(Oc1cc(Cl)ccn1)nn2C1CCC(F)(F)CC1
half-life (mouse; liver microsomes; 1 µM): ~25 min

O=C(c1cc(-n2sc3ncccc3c2=O)ccc1Cl)N1CCOCC1
half-life (mouse; liver microsomes): > 120 min

C[C@H](Cn1cnc2c(N)ncnc21)OCP(=O)(O)OCCCOCCCCCCCCCCCCCCCC(F)(F)F.N
half-life (CD-1 mouse; liver microsomes; 3 µM; pH 7.4): > 120 min

Cc1cc(C)nc(Nc2ncc(C(=O)NCCc3c(C)[nH]c4ccccc34)cn2)c1
half-life (CD-1 mouse; hepatocytes; 1 µM): 39 min

CN1CCCCC1Cn1cc(C(=O)c2cc([N+](=O)[O-])ccc2I)c2ccccc21 (racemic)
half-life (mouse; liver microsomes): 10.6 min

N=c1c2c(-c3ccccc3)c(-c3ccccc3)n(Cc3ccccc3)c2ncn1[C@H]1CC[C@H](O)CC1
half-life (mouse; liver S9; 1 µM): > 120 min

Nc1ncnc2c1c(Oc1cc(C(F)(F)F)ccn1)nn2C1CCC(F)(F)CC1
half-life (mouse; liver microsomes; 1 µM): ~25 min

C=C1NC(=O)[C@H](C)N(O)C(=O)[C@H]([C@@H](O)C(N)=O)N(C)C(=O)[C@H](C)OC(=O)[C@@H]2C[C@H](C)CN2C1=O
half-life (mouse; liver microsomes): > 120 min

O=C(c1ccc(-n2sc3ncccc3c2=O)cc1)N1CCOCC1
half-life (mouse; liver microsomes): > 120 min
